Results gathered from unrelated publications.
Compare with care: the assays were run in different laboratories. In brackets after ≈: the same amount, converted by molar mass.
Organism: Pseudomonas aeruginosa
Effect on: microbial growth

Structure (SMILES)	assay	system	conditions	MIC
Oc1cc(Cl)ccc1Oc1ccc(Cl)cc1Cl	–	–	–	> 25 µg/mL
CCCCCCCCCCCC(=O)OC[C@H]1O[C@@H](n2cc(C)c(=O)[nH]c2=O)C[C@@H]1OC(=O)c1ccc(C(C)(C)C)cc1	broth dilution	–	–	8 µg/mL (≈ 13.7 µM)
Cc1cc(/C=C2\Sc3ccccc3N2CCCN2CCC(C)CC2)c2ccccc2[n+]1C.[I-]	broth dilution	ATCCBAA2108	drug-resistant strain	64 µg/mL
COC(=O)c1cc(-c2cccc(NC(=O)Nc3ccc(F)cc3F)c2)on1	broth dilution	ATCC27853	–	> 64 µg/mL
Cc1cc(/C=C2\Sc3ccccc3N2CCCN2CCCCC2)c2ccccc2[n+]1C.[I-]	broth dilution	ATCCBAA2108	drug-resistant strain	64 µg/mL
CCCCCCNC(=S)Nc1cccc(-c2cc(C(=O)OC)no2)c1	broth dilution	ATCC27853	–	> 64 µg/mL
CN[C@@H]1[C@H](O)[C@H](NC)[C@H]2O[C@@]3(O)C(=O)C[C@@H](C)O[C@H]3O[C@@H]2[C@H]1O	broth dilution	PAO1	–	100 µg/mL (≈ 301 µM)
C[n+]1c(/C=C/c2c[nH]c3ccccc23)cc(/C=C2\Sc3ccccc3N2CCCN2CCOCC2)c2ccccc21.[I-]	broth dilution	ATCCBAA2108	drug-resistant strain	> 64 µg/mL
CCCCCCC#Cc1cncc(-c2nnc(Sc3ccc([N+](=O)[O-])cc3[N+](=O)[O-])n2C)c1	–	–	–	≥ 20 µg/mL
CC1(C)SC2C(NC(=O)C(NC(=O)C3=C(O)C(Cc4ccc([N+](=O)[O-])cc4)NC3=O)c3ccccc3)C(=O)N2C1C(=O)O (stereo not shown)	–	–	–	50 µg/mL (≈ 82 µM)
COC(=O)c1cc(-c2cccc(NC(=S)Nc3ccc(OC)cc3)c2)on1	broth dilution	ATCC27853	–	> 64 µg/mL
C[n+]1c(/C=C/c2ccc(O)cc2)cc(/C=C2\Sc3ccccc3N2CCCN2CCOCC2)c2ccccc21.[I-]	broth dilution	ATCCBAA2108	drug-resistant strain	> 64 µg/mL
COC(=O)c1cc(-c2cccc(NC(=O)Nc3cc(OC)ccc3OC)c2)on1	broth dilution	ATCC27853	–	> 64 µg/mL
CC1(C)S[C@@H]2[C@H](NC(=O)C(C(=O)O)c3ccccc3)C(=O)N2[C@H]1C(=O)O (stereo partly shown)	–	–	–	50 µg/mL (≈ 132 µM)
COC(=O)c1cc(-c2cccc(NC(=O)Nc3ccccc3F)c2)on1	broth dilution	ATCC27853	–	> 64 µg/mL
CN[C@H](CC(C)C)C(=O)N[C@H]1C(=O)N[C@@H](CC(N)=O)C(=O)N[C@H]2C(=O)N[C@H]3C(=O)N[C@H](C(=O)N[C@H](C(=O)O)c4cc(O)cc(O)c4-c4cc3ccc4O)[C@H](O)c3ccc(c(Cl)c3)Oc3cc2cc(c3O[C@@H]2O[C@H](CO)[C@@H](O)[C@H](O)[C@H]2O[C@H]2C[C@](C)(N)[C@H](O)[C@H](C)O2)Oc2ccc(cc2Cl)[C@H]1O	broth dilution	ATCCBAA2108	drug-resistant strain	> 64 µg/mL
